ChEMBL document CHEMBL4706594, “Targeting the aryl hydrocarbon receptor with a novel set of triarylmethanes” (Eur J Med Chem, 2020)

What was measured:
[1] = biological target: T1, Aryl hydrocarbon receptor (Homo sapiens, UniProt P35869); assay: Antagonist activity at AhR in human HepG2 cells co-transfected with pSELECT-zeo-Lucia and CYP1A1 assessed as inhibition of FICZ-induced receptor transactivation at 30 uM incubated for 24 hrs by luciferase reporter gene assay relative to control; format: cell-based; conditions: hepg2, 24 h
T1 sequence (P35869 whole entry): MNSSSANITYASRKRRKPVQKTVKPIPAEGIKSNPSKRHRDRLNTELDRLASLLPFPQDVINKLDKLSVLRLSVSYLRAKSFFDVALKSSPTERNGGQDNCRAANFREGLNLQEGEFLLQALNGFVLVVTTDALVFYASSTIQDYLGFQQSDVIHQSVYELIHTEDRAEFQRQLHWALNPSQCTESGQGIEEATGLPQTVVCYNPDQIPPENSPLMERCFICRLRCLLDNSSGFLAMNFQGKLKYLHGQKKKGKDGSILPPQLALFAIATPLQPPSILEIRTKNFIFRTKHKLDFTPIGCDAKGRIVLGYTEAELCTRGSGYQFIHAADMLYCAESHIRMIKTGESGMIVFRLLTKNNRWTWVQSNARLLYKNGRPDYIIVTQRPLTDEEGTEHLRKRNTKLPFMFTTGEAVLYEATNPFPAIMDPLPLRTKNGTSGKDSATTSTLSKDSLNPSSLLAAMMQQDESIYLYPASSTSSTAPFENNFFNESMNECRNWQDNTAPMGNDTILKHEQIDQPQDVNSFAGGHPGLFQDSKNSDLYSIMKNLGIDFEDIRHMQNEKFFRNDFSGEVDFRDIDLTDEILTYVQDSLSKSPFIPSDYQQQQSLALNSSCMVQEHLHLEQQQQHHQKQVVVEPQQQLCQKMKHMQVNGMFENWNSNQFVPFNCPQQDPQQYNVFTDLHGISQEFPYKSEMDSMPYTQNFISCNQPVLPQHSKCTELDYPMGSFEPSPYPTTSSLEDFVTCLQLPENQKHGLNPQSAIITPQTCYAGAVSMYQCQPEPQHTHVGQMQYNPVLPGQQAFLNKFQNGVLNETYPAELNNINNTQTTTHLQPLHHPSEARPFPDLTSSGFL

[2] = biological target: T1, Aryl hydrocarbon receptor; assay: Antagonist activity at AhR in human HepG2 cells assessed as inhibition of FICZ-induced AhR transcriptional activity incubated for 24 hrs by Quanti-Luc reagent based luminescence assay; format: cell-based
[3] = biological target: T1, Aryl hydrocarbon receptor; conditions: HepG2, human, 24 h, read-out: RUmax
[4] = biological target: T1, Aryl hydrocarbon receptor; assay: Agonist activity at AhR in human HepG2 cells co-transfected with pSELECT-zeo-Lucia and CYP1A1 assessed as induction of receptor transactivation incubated for 24 hrs by luciferase reporter gene assay; format: cell-based
[5] = biological target: T1, Aryl hydrocarbon receptor; conditions: HepG2, human, 24 h, read-out: RUmax; remark: listed apart in the source
HepG2 [6] = assay: Cytotoxicity against human HepG2 cells harboring AhR assessed as reduction in cell viability at 0.1 to 10 uM measured for 24 to 72 hrs by MTT assay; format: cell-based; conditions: hepg2, 10 µM, dose lower 0.1 µM, time lower 24 hrs, dose upper 10 µM, time upper 72 hrs
Procedure, shortened: (§1)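 AhR-HepG2 cells were treated for 24–72 h with compounds at 0.1, 1.0, 5.0 and 10.0 µM, some also at 2.5 and 7.5 µM. MTT at 0.5 mg/mL was added and plates incubated at 37 °C. Formazan was dissolved in DMSO and absorbance read at 490 nm. Viability below 85% of vehicle counted as cytotoxic. One-way ANOVA with Dunnett's test; mean ± SEM, n≥3.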

[7] = biological target: T1, Aryl hydrocarbon receptor; conditions: HepG2, human, 24 h, read-out: RUmax; remark: listed apart in the source
[8] = Cytotoxicity against human HepG2 cells harboring AhR assessed as reduction in cell viability at > 5 uM measured for 24 hrs by MTT assay relative to control; format: cell-based; conditions: read-out: INH; procedure, shortened: as §1
[9] = biological target: T1, Aryl hydrocarbon receptor; conditions: HepG2, human, 24 h, read-out: RUmax; remark: listed apart in the source
[10] = biological target: T1, Aryl hydrocarbon receptor; conditions: HepG2, human, 24 h, read-out: RUmax; remark: listed apart in the source
HepG2 [11] = assay: Cytotoxicity against human HepG2 cells harboring AhR assessed as reduction in cell viability at 0.1 to 10 uM measured after 24 hrs by MTT assay; format: cell-based; conditions: hepg2, 24 h, dose 0.1-10 µM; procedure, shortened: as §1

Work on `Cc1ccccc1/N=N/c1ccc(NC(=O)c2ccnn2C)c(C)c1` yielded an RUmax [1] of 54.5% and an IC50 [2] of 2430 nM.
In the case of `O=Cc1c2[nH]c3ccccc3c2cc2[nH]c3ccccc3c12`, the Emax at 18 µM [3] is reported as 100%.
`CC(=O)Oc1ccc(C(c2ccc(C)cc2)c2ccccn2)cc1` (stereo not drawn) showed an EC50 [4] greater than 100 µM and an activity at 10 µM [5] of 9.42%.
In the case of `Oc1ccc(C(c2ccccn2)c2c(O)ccc3ccccc23)cc1` (stereo not drawn), the Activity (HepG2 [6]) is reported as “Non-Toxic”.
`Cc1ccc(C(c2ccccn2)c2ccccc2O)cc1` (stereo not drawn) gave an EC50 [4] greater than 100 µM, an activity at 10 µM [5] of 6.93% and an inhibition at 10 µM [7] of 114%.
Work on `CC(=O)Oc1ccc(C(c2ccc(Br)cc2)c2ccccn2)cc1` (stereo not drawn) yielded an EC50 [4] greater than 1000 µM, an activity at 10 µM [5] of 6.32% and an inhibition at 10 µM [7] of 143%.
For `CC(=O)Oc1ccc(C(c2ccc(Cl)cc2)c2cccc[n+]2[O-])cc1` (stereo not drawn), the EC50 [4] was greater than 200 µM, the activity at 10 µM [5] was 7.78% and the inhibition at 10 µM [7] was 78.8%.
`Cc1ccc(C(c2ccc(O)cc2)c2ccccn2)cc1` (stereo not drawn) showed an EC50 [4] greater than 100 µM, an activity at 10 µM [5] of 7.09% and an inhibition at 10 µM [7] of 139%.
With `Oc1ccccc1C(c1ccc(Cl)cc1)c1ccccn1` (stereo not drawn) the EC50 [4] was greater than 1000 µM, the activity at 10 µM [5] was 7.18% and the inhibition at 10 µM [7] was 115%.
Molecule `CC(=O)Oc1ccc(C(c2ccc(C)cc2)c2cccc[n+]2[O-])cc1` (stereo not drawn) has an EC50 [4] greater than 200 µM, an activity at 10 µM [5] of 6.28% and an inhibition at 10 µM [7] of 93.3%.
For `CC(=O)Oc1ccc(C(c2ccccn2)c2c[nH]c3ccccc23)cc1` (stereo not drawn), the Activity (HepG2 [6]) was “Non-Toxic”.
In the case of `Oc1ccc(C(c2ccccn2)c2cccs2)cc1` (stereo not drawn), the Activity (HepG2 [6]) is reported as “Non-Toxic”.
`Oc1ccccc1C(c1ccc(Br)cc1)c1ccccn1` (stereo not drawn) showed an EC50 [4] greater than 1000 µM, an activity at 10 µM [5] of 7.99% and an inhibition at 10 µM [7] of 117%.
Molecule `Oc1ccc(C(c2ccc(Cl)cc2)c2ccccn2)cc1` (stereo not drawn) has an EC50 [4] greater than 100 µM and an activity at 10 µM [5] of 6.59%.
In the case of `CC(=O)Oc1ccc(C(c2ccc(F)cc2)c2ccccn2)cc1` (stereo not drawn), the EC50 [4] is reported as greater than 100 µM, the activity at 10 µM [5] is reported as 8.77% and the inhibition at 10 µM [7] is reported as 118%.
Work on `CC(=O)Oc1ccc(C(c2ccc(F)cc2)c2cccc[n+]2[O-])cc1` (stereo not drawn) yielded an EC50 [4] greater than 1000 µM, an activity at 10 µM [5] of 6.51% and an inhibition at 10 µM [7] of 92.4%.
In the case of `COc1ccc(C(c2ccccn2)c2c[nH]c3ccccc23)cc1` (stereo not drawn), the Activity (HepG2 [6]) is reported as “Non-Toxic”, the EC50 [4] is reported as 21.7 µM and the activity at 10 µM [5] is reported as 114%.
With `COc1ccc(C(c2ccccn2)c2c(O)ccc3ccccc23)cc1` (stereo not drawn) the Activity (HepG2 [6]) was “Non-Toxic”.
With `CC(=O)Oc1ccc(C(c2ccccn2)c2c(OC(C)=O)ccc3ccccc23)cc1` (stereo not drawn) the EC50 [4] was greater than 200 µM, the activity at 10 µM [5] was 5.17% and the inhibition at 10 µM [7] was 144%.
For `COc1ccc(C(c2ccccn2)c2cccs2)cc1` (stereo not drawn), the Activity (HepG2 [6]) was “Non-Toxic”, the EC50 [4] was greater than 50 µM and the activity at 10 µM [5] was 10.5%. It also gave an inhibition at 10 µM [7] of 137%.
`Oc1ccccc1C(c1ccc(F)cc1)c1ccccn1` (stereo not drawn) gave an EC50 [4] greater than 1000 µM, an activity at 10 µM [5] of 6.89% and an inhibition at 10 µM [7] of 112%.
In the case of `COc1ccc(C(O)(c2ccccn2)c2ccc3ccccc3n2)cc1` (stereo not drawn), the Activity (HepG2 [6]) is reported as “Non-Toxic”.
With `CC(C)(C)c1ccc(C(c2ccccn2)c2ccccc2O)cc1` (stereo not drawn) the EC50 [4] was greater than 1000 µM and the activity at 10 µM [5] was 6.81%.
In the case of `CC(=O)Oc1ccc(C(c2ccc(C(C)(C)C)cc2)c2cccc[n+]2[O-])cc1` (stereo not drawn), the cytotoxicity at 24 h [8] is reported as 50%, the inhibition at 1 µM [9] is reported as 120% and the activity at 1 µM [10] is reported as 6.1%.
Molecule `Oc1ccc(C(c2ccc(Br)cc2)c2ccccn2)cc1` (stereo not drawn) has an EC50 [4] greater than 100 µM and an activity at 10 µM [5] of 7.71%.
`COc1ccc(C(c2ccccn2)n2nnc3ccccc32)cc1` (stereo not drawn) gave an EC50 [4] greater than 100 µM and an activity at 10 µM [5] of 8.86%.
For `Oc1ccc(C(c2ccc(F)cc2)c2ccccn2)cc1` (stereo not drawn), the EC50 [4] was greater than 400 µM and the activity at 10 µM [5] was 7.79%.
In the case of `CC(=O)Oc1ccc(C(c2ccc(C(C)(C)C)cc2)c2ccccn2)cc1` (stereo not drawn), the cytotoxicity at 24 h [8] is reported as 50%, the inhibition at 1 µM [9] is reported as 113% and the activity at 1 µM [10] is reported as 5.32%.
Work on `CC(=O)Oc1ccc(C(c2ccc(Br)cc2)c2cccc[n+]2[O-])cc1` (stereo not drawn) yielded an EC50 [4] greater than 100 µM, an activity at 10 µM [5] of 8.8% and an inhibition at 10 µM [7] of 106%.
Work on `CC(=O)Oc1ccc(C(c2ccc(Cl)cc2)c2ccccn2)cc1` (stereo not drawn) yielded an EC50 [4] greater than 1000 µM, an activity at 10 µM [5] of 6.26% and an inhibition at 10 µM [7] of 128%.
In the case of `CC(=O)Oc1ccc(C(c2ccccn2)n2nnc3ccccc32)cc1` (stereo not drawn), the EC50 [4] is reported as greater than 100 µM, the activity at 10 µM [5] is reported as 9.23% and the inhibition at 10 µM [7] is reported as 142%.
Molecule `CC(=O)Oc1ccc(C(c2ccc(C(F)(F)F)cc2)c2ccccn2)cc1` (stereo not drawn) has a cytotoxicity at 24 h [8] of 50%, an inhibition at 1 µM [9] of 117% and an activity at 1 µM [10] of 7.71%.
`CC(C)(C)c1ccc(C(c2ccc(O)cc2)c2ccccn2)cc1` (stereo not drawn) showed a cytotoxicity at 24 h [8] greater than 90%, an inhibition at 1 µM [9] of 113% and an activity at 1 µM [10] of 6.89%.
In the case of `COc1ccc(C(O)(c2ccc(C(F)(F)F)cc2)c2ccccn2)cc1` (stereo not drawn), the Activity (HepG2 [6]) is reported as “Non-Toxic”, the EC50 [4] is reported as 52 µM and the activity at 10 µM [5] is reported as 26.6%. The Activity (HepG2 [11]) was “Toxic”.
Work on `CC(=O)Oc1ccc(C(c2ccc(OC(C)=O)cc2)c2ccccn2)cc1` [BISACODYL] yielded an EC50 [4] greater than 1000 µM, an activity at 10 µM [5] of 6.58% and an inhibition at 10 µM [7] of 107%.
